{"data": "Measurements collected from several papers", "target": "Protein kinase C delta type (PRKCD, Homo sapiens, UniProt Q05655)", "note": "Protocols differ between the studies behind these lines."}
{"SMILES": "O=C(NCc1ncc(C(F)(F)F)cc1Cl)c1ccc2c(c1)C1(CCS(=O)(=O)CC1)[C@@H](C1CC1)N2S(=O)(=O)c1ccc(F)cc1", "observed": "cell-free assay", "technique": "competition with immobilised ligand", "concentration": "1 µM", "remaining binding": "100%"}
{"SMILES": "F[C@@H]1CCN(c2nccc(-c3cnn4ncccc34)n2)C1", "observed": "binding", "concentration": "1 µM", "remaining binding": "100%"}
{"SMILES": "Cc1cnc(Nc2ccc(C(=O)N3CCC(N4CCCC4)CC3)cc2)nc1-c1cc2ccccc2s1", "observed": "binding", "technique": "competition with immobilised ligand", "concentration": "1 µM", "remaining binding": "23%"}
{"SMILES": "Cc1cc(NC(=O)c2cccc(S(F)(F)(F)(F)F)c2)cc(-n2ccn3nc(-c4cccnc4)cc23)c1", "observed": "cell-free assay", "technique": "competition with immobilised ligand", "concentration": "1 µM", "remaining binding": "95.8%"}
{"SMILES": "C=CC(=O)N1CCC(C(=O)NCC(=O)N2CCN(c3nc(-c4cnc(N)nc4C(F)F)nc(N4CCOCC4)n3)CC2)CC1", "observed": "binding", "technique": "competition with immobilised ligand", "concentration": "1 µM", "remaining binding": "100%"}
{"SMILES": "C[C@@H]1CCN(c2nccc(-c3cnn4ncccc34)n2)C1", "observed": "binding", "concentration": "1 µM", "remaining binding": "100%"}
{"SMILES": "CNC(=O)[C@@H]1CC[C@@H](n2c(-c3ccc4cnccc4c3)nc3ccc(C(=O)NCc4cccc(C(N)=O)c4)cc32)C1", "observed": "binding", "technique": "competition with immobilised ligand", "concentration": "1 µM", "remaining binding": "81%"}
{"SMILES": "Cc1nc(N2CC[C@@H](O)C2)ncc1-c1cc(C(F)(F)F)cc2[nH]ncc12", "observed": "cell-free assay", "technique": "competition with immobilised ligand", "concentration": "1 µM", "remaining binding": "94%"}
{"SMILES": "Cc1cnn2ncc(-c3ccnc(N(C)C)n3)c2c1", "observed": "binding", "concentration": "1 µM", "remaining binding": "100%"}
{"SMILES": "O=C(NCC1CCOCC1)c1n[nH]cc1NC(=O)c1c(F)cccc1F", "observed": "binding", "technique": "competition with immobilised ligand", "concentration": "1 µM", "remaining binding": "100%"}
{"SMILES": "O=C(Nc1cnc(Oc2ccc(F)cc2)nc1)N1CCc2ncccc2[C@@H]1c1ccc(F)cc1", "observed": "cell-free assay", "technique": "competition with immobilised ligand", "concentration": "1 µM", "remaining binding": "87%"}
{"SMILES": "c1cncc(-c2cccc(Nc3nccc(NC4CCCCC4)n3)c2)c1", "observed": "binding", "technique": "competition with immobilised ligand", "concentration": "10 µM", "remaining binding": "45%"}
{"SMILES": "CN(CCCC(F)(F)F)c1nccc(-c2cnn3ncccc23)n1", "observed": "binding", "concentration": "1 µM", "remaining binding": "90%"}
{"SMILES": "Cc1cc(C)c(-n2ccn3nc(-c4cccnc4)cc23)cc1NC(=O)c1cc(C#N)cc(S(F)(F)(F)(F)F)c1", "observed": "cell-free assay", "technique": "competition with immobilised ligand", "concentration": "0.1 µM", "remaining binding": "93.1%"}
{"SMILES": "c1cnn2ncc(-c3ccnc(N4CCC45COC5)n3)c2c1", "observed": "binding", "concentration": "1 µM", "remaining binding": "100%"}
{"SMILES": "C[C@@H](c1ccc(-n2cnc3c(N)ncnc32)cc1)N1CCc2nn(C)c(Cc3ccccc3)c2C1=O", "observed": "binding", "technique": "competition with immobilised ligand", "concentration": "0.1 µM", "remaining binding": "100%"}
{"SMILES": "COc1cnc(Nc2cccc(S(N)(=O)=O)c2)nc1N1CCN(c2ccccc2)CC1", "observed": "binding", "technique": "competition with immobilised ligand", "concentration": "1 µM", "remaining binding": "100%"}
{"SMILES": "O=C(c1ccc(Nc2nccc(-c3cc4ccccc4s3)n2)cc1)N1CCC(N2CCCC2)CC1", "observed": "binding", "technique": "competition with immobilised ligand", "concentration": "1 µM", "remaining binding": "86%"}
{"SMILES": "N[C@@H]1CCN(c2nccc(-c3cnn4ncccc34)n2)C1", "observed": "binding", "concentration": "1 µM", "remaining binding": "96%"}
{"SMILES": "COc1ccc2c(O[C@@H]3C[C@H]4C(=O)N[C@]5(C(=O)O)CC5/C=C\\CCCCC[C@H](NC(=O)OC5CCCC5)C(=O)N4C3)cc(-c3csc(NC(=O)C(C)C)n3)nc2c1C (stereo partly drawn)", "observed": "cell-free assay", "technique": "competition with immobilised ligand", "concentration": "1 µM", "remaining binding": "84%"}
{"SMILES": "O=C(NCCCN1CCOCC1)c1ccc(Nc2ncc(Cl)c(-c3ccc(Cl)s3)n2)cc1", "observed": "binding", "technique": "competition with immobilised ligand", "concentration": "1 µM", "remaining binding": "81%"}
